# Assay outcomes as filed in PubChem BioAssay.
# GPR7 antagonist = blocks human GPR7 receptor signaling; P48145; GPR7-expressing cells, fluorescence antagonist assay; inhibition, % at 4.4 µM; 290,000 compounds, 1.1% hits; AID 1861; in the data active means inhibition above about 16%, passing the limit was not always enough;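 further: cells stimulated with the agonist NPW; 0% = agonist with vehicle and 100% = vehicle without agonist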
# CRFBP-R2 block = blocks CRF-induced signaling of the CRF-BP/CRF-R2 complex | HEK293 CRF-R2/CRF-BP, CRF-induced calcium fluorescence | inhibition, % at 11.8 µM | 350,000 compounds, 0.59% hits | AID 588475;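 active means inhibition of the ligand-induced calcium signal above about 50% at the single tested concentration, limit read from the data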
# TRPML3 ag = agonists of human TRPML3 channel. 220,000 compounds, 0.29% hits. AID 1448. Q8TDD5. activation, % at 3 µM. HEK293 TRPML3-YFP, Fluo-8 calcium fluorescence; 100% = the carbachol control signal;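 active means activation above its plate's cutoff, the mean activation of the plate's test wells plus 3 SD, cut at about 12% in these data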;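 further: 0% = DMSO only wells and 100% = carbachol wells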
# Target sequence (Q8TDD5 whole entry, looked up): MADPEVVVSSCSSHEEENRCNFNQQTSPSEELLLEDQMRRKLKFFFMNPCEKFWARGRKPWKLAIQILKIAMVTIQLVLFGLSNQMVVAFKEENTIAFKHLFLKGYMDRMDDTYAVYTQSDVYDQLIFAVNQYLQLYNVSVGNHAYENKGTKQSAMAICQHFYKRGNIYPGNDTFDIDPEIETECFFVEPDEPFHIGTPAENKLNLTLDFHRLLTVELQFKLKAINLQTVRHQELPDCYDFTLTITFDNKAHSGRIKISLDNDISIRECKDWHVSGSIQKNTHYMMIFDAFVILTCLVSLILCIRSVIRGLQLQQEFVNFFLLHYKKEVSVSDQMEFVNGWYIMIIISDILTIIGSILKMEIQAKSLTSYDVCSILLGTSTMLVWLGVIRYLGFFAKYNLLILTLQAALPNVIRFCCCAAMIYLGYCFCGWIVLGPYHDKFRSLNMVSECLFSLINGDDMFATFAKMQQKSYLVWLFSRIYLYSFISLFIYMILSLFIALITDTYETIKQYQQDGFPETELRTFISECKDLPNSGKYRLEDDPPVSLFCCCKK
#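 Material: TRPML3-YFP stable HEK293 cells | Dosing: One concentration, 3 µM nominal, 0.3% DMSO | Timing: 125 s total fluorescence read per well | Technique: Fluo-8 calcium dye fluorescence, ex 470-495, em 515-575 nm | Measure: Percent activation from peak-to-basal fluorescence ratio, scaled between DMSO and carbachol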
# CRFBP-R2 agonist = CRF-BP/CRF-R2 complex agonism | AID 588473 | activation, % at 13.2 µM | HEK293 CRF-R2/CRF-BP, calcium dye fluorescence (FLIPR); percent of saturating CRF peptide response | 350,000 compounds, 0.46% hits;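 active means activation of at least 50%, plus an integration ratio under a set limit after plate pattern correction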;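 further: plate controls were neutral control wells without compound for no effect and CRF at EC100 for full effect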
# zfTRPN1 agonist = zebrafish TRPN1 (NompC) channel agonism | HEK293 zebrafish TRPN1-YFP, Fluo-8 calcium fluorescence; 100% = response to 87 µM carbachol | activation, % at 3 µM | 220,000 compounds, 0.18% hits | AID 1424;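 active means activation above its plate's cutoff, the mean activation of test wells on that plate plus 3 SD, cut at about 19% in these data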;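 further: 0% = DMSO alone and 100% = 87 µM carbachol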
#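 Assay system: Zebrafish TRPN1-YFP in HEK293 cells | Incubation: Dye loading 1 h at 37 °C, then 30 min room temperature | Measured by: Kinetic Fluo-8 fluorescence, ex 470-495, em 515-575 nm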
# GPR7 antag conf = human GPR7 antagonism, confirmation assay. GPR7-expressing cells, calcium fluorescence antagonist mode. inhibition, % at 4.4 µM. 2,400 compounds, 52% hits. shares compounds with GPR7 antagonist; in the data active means inhibition above about 24%;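 further: stimulated with the GPR7 agonist NPW; 0% = agonist plus vehicle and 100% = vehicle alone without agonist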
# MCHR1 antag = MCHR1 (human) antagonism in GPR7 counter-screen. shares compounds with GPR7 antagonist. MCHR1-expressing cells, fluorescence antagonist assay. inhibition, % at 4.4 µM. 2,400 compounds, 62% hits. AID 2148; in the data active means inhibition above about 22%;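 further: 0% = vehicle with agonist and 100% = vehicle without agonist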
# The depositor's hits bear a star; . = not tested or not shown; ! = a repeat was not active. Hits are enriched below; roughly 2% of the tested compounds scored in any of these assays.
SMILES,GPR7 antagonist,CRFBP-R2 block,TRPML3 ag,CRFBP-R2 agonist,zfTRPN1 agonist,GPR7 antag conf,MCHR1 antag
Nc1nnnn1CC(=O)OCc1cccc(Br)c1,27.2*,4.5,-0.1,0.0,0.2,-2.9,1.1
COC(=O)c1ccc(CSC2=NC[C@@H]3[C@@H]4C(=O)N(Cc5ccccc5)C(=O)[C@@H]4[C@](C)(C(=O)OC)N23)cc1,.,1.2,.,-1.9,.,.,.
CCCCc1nnc(NC(=O)Cc2ccc(S(=O)(=O)N3CCOCC3)s2)s1,.,-2.9,.,3.8,.,.,.
CC(=O)c1ccc(NC(=O)Nc2cccc(Cl)c2)cc1,28.7*,-26.1,3.5,52.8*,3.7,36.8*,67.3*
Cc1cccc(N2CCN(C(=O)COc3ccc4ccc(=O)oc4c3)CC2)c1C,36.6*,10.1,.,-0.8,.,44.8*,41.5*
COC(=O)C1CCN(C(c2cc(OC)c(OC)c(OC)c2)c2sc3nc(C)nn3c2O)CC1 (configuration not stated),22.6*,-0.4,0.0,2.2,-2.2,-10.5,2.5
O=C(NCC1CC1)Nc1ccccc1F,98.7*,-9.1,.,0.9,.,-7.3,14.5
CNC(=S)N1N=C(c2ccc(Br)cc2)CC1c1ccc(N(C)C)cc1 (configuration not stated),5.9,-2.6,0.2,1.8,-1.6,.,.
COc1cc(C(=S)N2CCCC2)ccc1OS(=O)(=O)c1ccc(NC(C)=O)cc1,10.2,-7.2,3.5,-1.9,5.8,.,.
O=C(COC(=O)Cc1ccccc1[N+](=O)[O-])Nc1nnc(-c2ccccc2)o1,.,12.0,.,0.1,.,.,.
CCOc1ccccc1N1CCN(c2ncnc3scc(-c4ccc(OC)cc4)c23)CC1,54.3*,7.2,.,1.1,.,16.8,54.1*
COc1ccc(/C=N/NC(=O)c2cccc(Br)c2)cc1COc1ccccn1,30.7*,13.1,-0.1,0.1,0.2,-4.0,48.0*
Cc1cc(OCC(=O)NCC(c2ccc(F)cc2)N2CCOCC2)ccc1Cl (configuration not stated),.,-9.3,.,2.5,.,.,.
CN(C)C(=O)c1ccc(Nc2nc(-c3cccs3)nc3ccccc23)cc1,-11.1,5.9,.,-4.0,.,.,.
Cc1cc(C)nc(/N=C(\N)Nc2ccc(SC(F)F)cc2)n1,64.4*,-20.9,16.6*,25.0,36.0*,68.3*,78.5*
O=C(Cn1nc(-c2ccccc2)ccc1=O)N1CCOCC1,-15.3,-2.4,-0.3,-0.7,0.2,.,.
COc1ccc(-c2cc(=O)c3ccccc3s2)cc1,34.8*,-16.2,-1.1,0.4,-0.9,7.2,27.1*
COc1ccc2c3c(cccc13)C(=O)CC2,34.3*,-94.8,.,139.3*,.,-23.4,32.5*
CCCc1c(C)[nH]c2ccc(NC(C)=O)cc2c1=O,1.1,10.9,-0.1,-1.4,-1.4,.,.
Cc1ccc(NC(=O)c2ncn(CCCN[C@H](C)c3cccc4ccccc34)n2)cc1C,.,-15.4,.,-1.6,.,.,.
CC(C)N1CC(C(=O)Nc2ccc(Cl)cc2Cl)CC1=O (configuration not stated),.,5.8,.,-0.6,.,.,.
CN(C)C(=O)c1cc2cc([N+](=O)[O-])ccc2s1,26.4*,8.0,0.5,1.9,1.8,-12.8,11.7
Cc1ccc(C)c(NC(=O)CN2C(=O)NC(C)(c3ccc4c(c3)OCCO4)C2=O)c1 (configuration not stated),.,-20.4,.,0.8,.,.,.
CCCCCCCC[n+]1cccc(C(=O)N(CC)CC)c1,-6.5,1.4,0.9,0.6,1.0,.,.
CN(C)CCCNc1cc(C(C)(C)C)nc2c(-c3ccccc3)cnn12,67.1*,-21.9,1.7,0.4,4.3,66.2*,67.2*
SMILES,GPR7 antagonist,CRFBP-R2 block,TRPML3 ag,CRFBP-R2 agonist,zfTRPN1 agonist,GPR7 antag conf,MCHR1 antag
O=C(COc1ccc(Br)cc1CNC1CCCCC1)NCCc1ccccc1,21.0*,-23.1,2.2,-0.3,1.2,48.0*,30.8*
COc1ccc(NC(=O)/C(C#N)=C\c2cc(C)n(-c3ccc(Oc4ccc([N+](=O)[O-])cn4)cc3)c2C)cc1,-4.6,-24.1,-0.2,-3.4,1.0,.,.
O=C(Nc1ccc(-n2nncc2-c2ccco2)cc1)c1ccc(F)cc1,22.5*,-9.6,0.2,-1.3,-0.7,40.0*,72.8*
Cc1ccccc1OCC(O)Cn1c(=N)n(CCN2CCOCC2)c2ccccc21 (configuration not stated),32.7*!,-13.2,0.2,-0.3,0.2,21.3,26.2*
N#Cc1ccc(NC(=O)Nc2cccc(C#N)c2)cc1,25.4*,35.5,12.4*,23.7,22.7*,36.0*,55.1*
CCc1ccc(NC(=O)CSc2ccc(-c3sc(C)nc3C)nn2)cc1,31.2*,-6.5,.,-1.3,.,41.4*,76.1*
COc1ccc(CN2C(=O)C(CC(=O)NC(c3ccccc3)c3ccccc3)CC(C(=O)N(C)C)=C2C)cc1 (configuration not stated),.,4.4,.,-1.4,.,.,.
O=S(=O)(/N=C(/c1ccccc1)N1CCCCCC1)c1ccccc1,32.6*,-3.4,0.5,-0.8,-2.2,0.6,-0.9
CC(C)c1ccc(COC(=O)CN2C(=O)NC3(CCCCC3C)C2=O)cc1 (configuration not stated),.,-18.8,.,0.8,.,.,.
O=C(Cn1cnc(S(=O)(=O)N2CCCC2)c1)Nc1ccc(OC(F)(F)F)cc1,-11.0,2.8,.,1.3,.,.,.
COc1cccc(-c2nc(-c3ccccn3)no2)c1,2.4,-11.5,-0.1,-0.7,0.1,.,.
CCOc1ccc(N/C(N)=N/c2nc(C)cc(C)n2)cc1,98.8*,-69.1,.,140.9*,.,93.6*,97.4*
CN1CCC(N(C)C(=O)c2ccc(Cl)c(S(=O)(=O)Nc3cc(Cl)ccc3Cl)c2)CC1,.,21.3,.,-1.2,.,.,.
O=C(CCNC(=O)c1ccccc1Cl)Nc1cc(C(F)(F)F)ccc1N1CCCC1,21.6,-5.6,.,-0.7,.,.,.
CSCCC(NS(=O)(=O)c1ccc(C)cc1)C(=O)N1CCN(S(=O)(=O)c2ccc(F)cc2)CC1 (configuration not stated),.,7.0,.,-0.8,.,.,.
O=C1C(Cl)=C(Nc2ccccc2O)C(=O)N1c1ccccc1,-1.2,7.1,-0.5,2.9,-0.8,.,.
CCCCn1c(NC(=O)c2ccco2)c(S(=O)(=O)c2ccc(C)cc2)c2nc3ccccc3nc21,-6.8,1.5,0.1,15.4,1.9,.,.
COCCN=C1N[C@@H](c2ccc(Br)cc2)C(C(=O)OC)=C(C)N1Cc1ccccc1,48.5*,1.1,.,3.2,.,65.0*,41.2*
O=C(COc1ccccc1F)N1CCc2ccccc2C1,25.9*,9.4,0.1,-1.4,0.4,33.9*,35.1*
CCC(C)(C(=O)NC1CCCCC1)N(Cc1ccco1)C(=O)Cc1cccs1 (configuration not stated),40.5*,4.7,-0.2,-0.9,-1.7,49.7*,27.3*
